Laboratory results published in the RNAGym collection of RNA variant scans (doi:10.1126/science.aae0568).
Variants at the floor of the assay were thinned out.

B1: tRNA (parent)
chain: GUUCCGUUGGCGUAAUGGUAACGCGUCUCCCUCCUAAGGAGAAGACUGCGGGUUCGAGUCCCGUACGGAACG

Variants of: B1
Assay: yeast fitness relative to wild type (ratio to wild type); higher = fitter; tRNA-Arg(CCU), competitive growth, 37 C, YPD
How it was run: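 Changes in genotype frequencies gave Darwinian fitness relative to wild type. Frequencies were read by 100-nucleotide paired-end sequencing of gene amplicons before and after pooled Saccharomyces cerevisiae strains, carrying tRNA-Arg(CCU) gene variants at the native locus, were competed in YPD at 37°C for 24 hours in six replicates. A genotype was kept only with ≥ 100 starting reads, and estimates < 0.5 were set to 0.5.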

U8A A15C G18C C49U C62U and U7G A21C G39C C49A G51A cannot be ordered by yeast fitness: at most 0.5 for the first, at most 0.5 for the second.

U7G C27G U32C A36G and U8A A14U G17A C27U cannot be ordered by yeast fitness: at most 0.5 for the first, at most 0.5 for the second.

Compared with U7C U32G C49U, U7G U32G is higher in yeast fitness: at most 0.5 for the first, 0.569 for the second.

Going from U7G U32C to U7G U8C C11G C34U G41A, the yeast fitness falls from 0.992 to 0.547.

Compared with U8A A21G C24A C30A A45U U47C C49A, U7G C22U U26C U64G G67C is lower in yeast fitness: 0.572 for the first, at most 0.5 for the second.

Compared with U7G A15G C27U G68A, U8A A15U C27G A36G is higher in yeast fitness: at most 0.5 for the first, 0.569 for the second.

Compared with U7G G39C A42G, U7G C27A A36C A42U is higher in yeast fitness: at most 0.5 for the first, 0.532 for the second.

Compared with U7G U16C C30A, U7G G51C is higher in yeast fitness: at most 0.5 for the first, 0.644 for the second.

Compared with U7G G25C G67A, U7G C29G G52C A57U is lower in yeast fitness: 0.682 for the first, at most 0.5 for the second.

Going from U8A A37G A43G U59A to U7G U47A C61A, the yeast fitness rises from 0.582 to 0.781.

U7G C22A U64C and U7G A14G C22U G23A G38A C55A cannot be ordered by yeast fitness: at most 0.5 for the first, at most 0.5 for the second.

U7G C11G C34U G41A C61A A65C and U7G C11G C34U G41A U54C U64C cannot be ordered by yeast fitness: at most 0.5 for the first, at most 0.5 for the second.

U7G G39A C66U and U7G U13A A42G C66G G67C cannot be ordered by yeast fitness: at most 0.5 for the first, at most 0.5 for the second.

U7G A14G A20G U35G A43G U59A and U7G A21C U26C G44C cannot be ordered by yeast fitness: at most 0.5 for the first, at most 0.5 for the second.

U7G A21C G50A U64C and U7G A42U U53A cannot be ordered by yeast fitness: at most 0.5 for the first, at most 0.5 for the second.

Going from U7G G41C G58C U59C to U7G A15G U19C A21G G41A C55A, the yeast fitness rises from at most 0.5 to 0.575.

Compared with U7G U32C A40G, U7G A15G C27A is higher in yeast fitness: 0.559 for the first, 0.567 for the second.

U8A A14G G39C and U7G A21C G58C cannot be ordered by yeast fitness: at most 0.5 for the first, at most 0.5 for the second.

U7G C34A G44C G51A and U7G A40C U47A cannot be ordered by yeast fitness: at most 0.5 for the first, at most 0.5 for the second.

Compared with U8A A37C A43U G63A, U7G C29U C31U G38C A70G is lower in yeast fitness: 0.561 for the first, at most 0.5 for the second.

Compared with U7G A14G C22U G38A, U7G G50A is higher in yeast fitness: 0.534 for the first, 0.858 for the second.

First: U7G C29G C46U
Second: U7G U19C U64C
The yeast fitness of the first is lower: 0.546 for the first, 0.954 for the second.

U7G A36G A45U and U7G C27U G68A cannot be ordered by yeast fitness: at most 0.5 for the first, at most 0.5 for the second.

First: U7G A42U
Second: U7G C11G C34U G41A G67U
The yeast fitness of the first is higher: 0.683 for the first, at most 0.5 for the second.

U7G G50C G67C and U7G C22U C24G A65U C66U cannot be ordered by yeast fitness: at most 0.5 for the first, at most 0.5 for the second.

First: U7G G38C
Second: U8A A36G G44A
The yeast fitness of the first is higher: 0.591 for the first, 0.527 for the second.

Going from U7G A36U G63A to U8A A14G C24G A45C C62U, the yeast fitness falls from 0.532 to at most 0.5.

First: U8A A36U C55G U59C A69C
Second: U7G C27G U28G G68A
The yeast fitness of the first is higher: 0.794 for the first, at most 0.5 for the second.

U7G A14U U19A C22U C60G and U7G C22A U53C cannot be ordered by yeast fitness: at most 0.5 for the first, at most 0.5 for the second.

First: U8A A14C C31A G41C C49A G56A G67C
Second: U7G C34G A36C
The yeast fitness of the first is lower: at most 0.5 for the first, 0.525 for the second.

Compared with U7G A21C G44C G58C, U7G A14G U64A is higher in yeast fitness: at most 0.5 for the first, 0.527 for the second.

U7G A15G C61U G67A and U8A A15G G50C C55U C60G A69G cannot be ordered by yeast fitness: at most 0.5 for the first, at most 0.5 for the second.

U8A A36G G38C G52C A57U A69U A70G and U7G U32C C34G A43U cannot be ordered by yeast fitness: at most 0.5 for the first, at most 0.5 for the second.

First: U7G A14U U53A
Second: U7C U54G
The yeast fitness of the first is higher: 0.554 for the first, 0.535 for the second.

Compared with U7C U54C, U7G U8A A14G C62U A65U is lower in yeast fitness: 0.821 for the first, at most 0.5 for the second.

First: U7C U28A G48C A69U A70U
Second: U7G
The yeast fitness of the first is lower: at most 0.5 for the first, 0.983 for the second.

Going from U7G G39C to U7G G39A, the yeast fitness rises from 0.632 to 0.874.

U8A A36G A40C U47A and U7G C27G U28G U59C cannot be ordered by yeast fitness: at most 0.5 for the first, at most 0.5 for the second.

First: U7G A14C
Second: U7G A14G
The yeast fitness of the first is lower: 0.532 for the first, 0.911 for the second.

U8A A15U C34U U64G and U7G G9A C31G A36G C62U cannot be ordered by yeast fitness: at most 0.5 for the first, at most 0.5 for the second.

Going from U7G A45U to U7G A14U U19A C22U, the yeast fitness falls from 0.852 to at most 0.5.

U7G A43U C61G and U7G G9A C31G A36G G68C cannot be ordered by yeast fitness: at most 0.5 for the first, at most 0.5 for the second.

U7G G23C C24A C30G A36U C61U A65U and U8A A40G C62A cannot be ordered by yeast fitness: at most 0.5 for the first, at most 0.5 for the second.

First: U7C U32A U53A
Second: U8A A40G U64C
The yeast fitness of the first is lower: 0.576 for the first, 0.623 for the second.

Compared with U8A A36U G68C, U7G C30U C60U A69C is higher in yeast fitness: at most 0.5 for the first, 0.576 for the second.

U7G C11U G12C C33U C61G C62G and U8A A15G C27A G56A cannot be ordered by yeast fitness: at most 0.5 for the first, at most 0.5 for the second.

U7G C22A C61G and U7G U26C A43G C49U cannot be ordered by yeast fitness: at most 0.5 for the first, at most 0.5 for the second.

Going from U7G A40U G63A to U7G G23U C27G U28G C60A, the yeast fitness falls from 0.66 to at most 0.5.

U7G A21C G48C C55U G56A and U7G A15G C33G A69U cannot be ordered by yeast fitness: at most 0.5 for the first, at most 0.5 for the second.

First: U7G C55U G56C G63U
Second: U7G C22G G50A G67A
The yeast fitness of the first is higher: 0.602 for the first, at most 0.5 for the second.

Compared with U7G A43C, U7G U26C C31A G38C is lower in yeast fitness: 0.969 for the first, 0.561 for the second.

First: U7G A43C U64A
Second: U7C U54C C55G
The yeast fitness of the first is higher: 0.682 for the first, 0.655 for the second.

Compared with U7G C62G A69G, U7G G10A C11G C27U A40U is higher in yeast fitness: at most 0.5 for the first, 0.538 for the second.

U7G G10C A43U C55U and U7G C33U C55G cannot be ordered by yeast fitness: at most 0.5 for the first, at most 0.5 for the second.

First: U7G A21G U53C A57C A69U
Second: U7G A21G
The yeast fitness of the first is lower: at most 0.5 for the first, 0.816 for the second.

First: U7G A21U
Second: U7G A21C
The yeast fitness of the first is higher: 0.717 for the first, 0.588 for the second.

Going from U7G G67A to U7G C27G U28G G39C A42G, the yeast fitness falls from 0.826 to at most 0.5.

U7G C46U C60A and U7C U26G A57U C66U cannot be ordered by yeast fitness: at most 0.5 for the first, at most 0.5 for the second.

U7G G38C C60G and U7G A15G A21C cannot be ordered by yeast fitness: at most 0.5 for the first, at most 0.5 for the second.

U7G A14G U35G A43G C55U U59A and U8A A21G C24A C30A A45U C49A A65U cannot be ordered by yeast fitness: at most 0.5 for the first, at most 0.5 for the second.

Compared with U7G C30A G48A, U7C U64G A69C is lower in yeast fitness: 0.673 for the first, 0.603 for the second.

U7G C31U G39A C55U G68C and U7G A21C G51A cannot be ordered by yeast fitness: at most 0.5 for the first, at most 0.5 for the second.

Compared with U7G A69U, U7G A43G C46G A69U is lower in yeast fitness: 0.894 for the first, at most 0.5 for the second.

Compared with U8A A14G C24G A45C U64A, U7G C46U A70G is higher in yeast fitness: at most 0.5 for the first, 0.752 for the second.

Going from U8A A14U C22U to U8A A21U C55A, the yeast fitness falls from 0.592 to at most 0.5.

U8A A40U A43U A65C and U8A A15U A20U G25C C29A A40C G50A cannot be ordered by yeast fitness: at most 0.5 for the first, at most 0.5 for the second.

U8A A15U C29U G38C and U7G C61U G63A C66A cannot be ordered by yeast fitness: at most 0.5 for the first, at most 0.5 for the second.

First: U7G G10C C29A C55U A69U
Second: U7G U26A G63A
The yeast fitness of the first is higher: 0.534 for the first, at most 0.5 for the second.

U7C U59G C60A G68U and U7G C34U C60A cannot be ordered by yeast fitness: at most 0.5 for the first, at most 0.5 for the second.

First: U7C U32C U53C
Second: U8A A37C
The yeast fitness of the first is lower: 0.536 for the first, 0.679 for the second.

Going from U8A A37G to U7G C22G A43U U47A G51A, the yeast fitness rises from at most 0.5 to 0.664.

U7G C11G C34U A36G G41A A65G and U7G C60A A69G cannot be ordered by yeast fitness: at most 0.5 for the first, at most 0.5 for the second.

U7G A20C A42C and U7C U28A C34U C61U cannot be ordered by yeast fitness: at most 0.5 for the first, at most 0.5 for the second.

First: U7G A15C
Second: U7G A15U
The yeast fitness of the first is higher: 0.653 for the first, 0.592 for the second.

Going from U8A A15C G18C C49U U64A A69U to U7G C31U U47C, the yeast fitness falls from 0.651 to 0.536.

Going from U7G C11G C34U G41A A57U C66U to U7G C62A, the yeast fitness rises from at most 0.5 to 0.612.

Compared with U8A A20C U35A G38C A69C, U7G U32C A65G is higher in yeast fitness: 0.535 for the first, 0.795 for the second.

U7G A20C A70G and U7G A42C G44C G67C cannot be ordered by yeast fitness: at most 0.5 for the first, at most 0.5 for the second.

First: U7G A40U A43U G44A A45U U53A
Second: U7G C30U G50C
The yeast fitness of the first is higher: 0.61 for the first, at most 0.5 for the second.

Compared with U7G U8A A14G, U7C U28A is higher in yeast fitness: 0.525 for the first, 0.845 for the second.

Going from U7C U28C to U7G G23C C30G A36U C61U, the yeast fitness falls from 0.879 to at most 0.5.

Compared with U7G C55U, U7G C55A is lower in yeast fitness: 0.855 for the first, 0.665 for the second.

U7G C27G U32C A36G G63A and U7G C29G C61U G68A cannot be ordered by yeast fitness: at most 0.5 for the first, at most 0.5 for the second.

For U7G C34G, the yeast fitness was 0.649.
